Data on four compounds can be found in ChEMBL document CHEMBL4130626, “α-Arylidene Diacylglycerol-Lactones (DAG-Lactones) as Selective Ras Guanine-Releasing Protein 3 (RasGRP3) Ligands” (J Med Chem, 2018).

SMILES strings stand for the structures.

For assay [1], the target named is T1, Ras guanyl-releasing protein 3 (Homo sapiens, UniProt Q8IV61).
T1 sequence (Q8IV61 whole entry): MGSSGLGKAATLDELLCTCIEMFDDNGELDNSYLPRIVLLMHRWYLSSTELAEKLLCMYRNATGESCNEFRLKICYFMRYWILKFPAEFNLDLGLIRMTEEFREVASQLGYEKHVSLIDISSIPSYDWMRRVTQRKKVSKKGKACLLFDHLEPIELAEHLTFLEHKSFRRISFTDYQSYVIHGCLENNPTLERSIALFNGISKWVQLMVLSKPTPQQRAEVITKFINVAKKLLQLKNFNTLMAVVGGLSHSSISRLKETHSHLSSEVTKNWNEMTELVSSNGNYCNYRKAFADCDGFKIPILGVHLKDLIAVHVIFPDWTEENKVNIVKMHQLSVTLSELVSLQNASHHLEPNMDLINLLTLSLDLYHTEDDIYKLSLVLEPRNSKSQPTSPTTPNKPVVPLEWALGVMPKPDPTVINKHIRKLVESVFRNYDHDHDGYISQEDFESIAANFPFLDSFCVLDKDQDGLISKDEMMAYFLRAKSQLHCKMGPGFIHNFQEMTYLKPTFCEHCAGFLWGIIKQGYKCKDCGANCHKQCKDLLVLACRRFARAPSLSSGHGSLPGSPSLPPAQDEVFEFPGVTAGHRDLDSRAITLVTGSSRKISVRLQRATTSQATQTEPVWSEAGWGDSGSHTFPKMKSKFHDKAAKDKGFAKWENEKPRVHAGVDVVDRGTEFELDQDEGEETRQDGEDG
Briefly: Activation of GFP-tagged RasGRP3 (unknown origin) expressed in HEK293 cells after 30 mins by immunoblot method. The assay is classed as cell-based. The procedure, abridged: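 HEK293 cells grown in EMEM + 10% FBS, transfected after 48 h with GFP-RasGRP3 (Lipofectamine Plus). Treated 30 min at 37 °C, 5% CO2, with half-log increasing concentrations up to 10 µM, 1000 nM PMA or DMSO. Active Ras pulled down from lysates on Raf1-RBD agarose (60 min, 4 °C), immunoblotted with anti-Pan-Ras. Band intensity normalised to 1000 nM PMA. EC50 is the mean of n = 3.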

Assay [2] is filed under the species Homo sapiens. Put plainly: Selectivity ratio of EC50 for PKCdelta (unknown origin) expressed in HEK293 cells harboring GFP-tagged RasGRP3 to EC50 for GFP-tagged RasGRP3 (unknown origin) expressed in HEK293 cells. The assay is classed as cell-based. In outline:
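One EC50 comes from PKCδ S299 phosphorylation on immunoblot, the other from Ras-GTP pulled down on Raf1-RBD. Both signals normalised to 1000 nM PMA. EC50s above 10 µM are extrapolated.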

The target of assay [3] is Protein kinase C delta type (Homo sapiens, UniProt Q05655). Briefly: Activation of PKCdelta (unknown origin) expressed in HEK293 cells harboring GFP-tagged RasGRP3 assessed as phosphorylation at ser299 residues after 30 mins by immunoblot method. It is filed as cell-based. The procedure, abridged: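 Cells are GFP-RasGRP3-transfected HEK293, grown in EMEM + 10% FBS. Exposed 30 min at 37 °C, 5% CO2, to half-log concentrations up to 10 µM, 1000 nM PMA or DMSO. Lysed in RIPA with protease and phosphatase inhibitors. 50 µg protein run on 10% SDS-PAGE and blotted for phospho-PKCδ S299; anti-GFP used as loading control. Signal normalised to 1000 nM PMA. EC50 is the mean of n = 3.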
Chain of Protein kinase C delta type (Q05655 whole entry): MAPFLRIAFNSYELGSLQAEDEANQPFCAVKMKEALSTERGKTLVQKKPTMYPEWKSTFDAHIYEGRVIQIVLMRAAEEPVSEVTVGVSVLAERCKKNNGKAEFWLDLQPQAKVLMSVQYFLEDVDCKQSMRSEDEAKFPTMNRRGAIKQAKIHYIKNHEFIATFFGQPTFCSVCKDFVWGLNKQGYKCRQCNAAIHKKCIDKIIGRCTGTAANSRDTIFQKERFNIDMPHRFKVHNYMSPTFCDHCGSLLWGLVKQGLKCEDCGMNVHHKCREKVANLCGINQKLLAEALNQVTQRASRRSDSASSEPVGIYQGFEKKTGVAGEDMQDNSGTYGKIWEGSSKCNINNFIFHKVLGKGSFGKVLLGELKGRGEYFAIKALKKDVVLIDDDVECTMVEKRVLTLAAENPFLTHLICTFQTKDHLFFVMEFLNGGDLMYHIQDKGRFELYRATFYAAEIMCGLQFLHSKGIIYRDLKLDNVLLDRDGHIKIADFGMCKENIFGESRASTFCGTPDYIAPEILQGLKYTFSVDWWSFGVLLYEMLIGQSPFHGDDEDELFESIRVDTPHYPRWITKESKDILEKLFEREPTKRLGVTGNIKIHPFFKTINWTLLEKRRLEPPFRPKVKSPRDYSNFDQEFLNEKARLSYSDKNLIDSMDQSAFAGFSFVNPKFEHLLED
(In general: In western blotting, separated proteins are transferred to a membrane and probed.)

Assay [4] is filed under the species Homo sapiens. Briefly: Selectivity ratio of Ki for GST-tagged PKCalpha C1 domain to Ki for human RasGRP3 overexpressed in HEK-293 cells.
Assay [5] concerns the target T1, Ras guanyl-releasing protein 3. Briefly: Displacement of [3H]PDBu from full length MBP-tagged human RasGRP3 expressed in Escherichia coli BL21 (DE3) after 5 mins by scintillation counting. In outline: (§1)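 Competition of [3H]PDBu binding by polyethylene glycol precipitation, with 100 µg/ml phosphatidylserine and ≤0.003% Triton X-100, 5 min at 37 °C. Proteins: full-length purified human PKCα, PKCε; full-length RasGRP1; MBP-RasGRP3 from E. coli BL21(DE3) induced with 0.3 mM IPTG 6 h at room temperature. Ki mean ± SEM of ≥2 experiments, triplicate points.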

In assay [6] the target is Protein kinase C alpha type (Homo sapiens, UniProt P17252). Briefly: Displacement of [3H]PDBu from full length recombinant human PKCalpha expressed in baculovirus expression system after 5 mins by scintillation counting. In outline:
as §1

Assay [7] addresses T2, Protein kinase C epsilon type (Homo sapiens, UniProt Q02156).
T2 sequence (Q02156 whole entry): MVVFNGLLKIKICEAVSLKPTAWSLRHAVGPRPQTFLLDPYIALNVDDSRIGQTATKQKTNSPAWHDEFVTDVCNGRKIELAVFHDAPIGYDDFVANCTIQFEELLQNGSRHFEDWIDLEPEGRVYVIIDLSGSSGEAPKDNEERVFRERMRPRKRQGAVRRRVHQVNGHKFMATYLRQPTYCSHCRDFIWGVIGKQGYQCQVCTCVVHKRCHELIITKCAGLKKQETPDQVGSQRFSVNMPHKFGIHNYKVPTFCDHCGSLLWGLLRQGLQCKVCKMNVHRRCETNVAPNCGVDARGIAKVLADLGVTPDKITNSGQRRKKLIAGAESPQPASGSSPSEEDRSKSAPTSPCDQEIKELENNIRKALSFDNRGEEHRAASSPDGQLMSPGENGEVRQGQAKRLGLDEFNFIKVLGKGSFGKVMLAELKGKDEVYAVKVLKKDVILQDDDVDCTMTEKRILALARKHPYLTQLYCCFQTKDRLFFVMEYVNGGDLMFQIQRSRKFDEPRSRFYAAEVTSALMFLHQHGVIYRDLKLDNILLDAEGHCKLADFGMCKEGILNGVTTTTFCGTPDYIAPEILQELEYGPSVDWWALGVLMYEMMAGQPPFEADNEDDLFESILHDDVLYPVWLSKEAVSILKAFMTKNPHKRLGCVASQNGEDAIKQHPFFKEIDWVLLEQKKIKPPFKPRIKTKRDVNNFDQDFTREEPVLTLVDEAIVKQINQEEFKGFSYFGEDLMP
Put plainly: Displacement of [3H]PDBu from full length recombinant human PKCepsilon expressed in baculovirus expression system after 5 mins by scintillation counting. The procedure, abridged: as §1
(Loss of bound radioactivity is the signal in a displacement assay; it reports binding, not function.)

By EC50 is commonly meant the concentration needed to bring the measured effect to its halfway point. As a reminder, the Ki is a dissociation constant, usually derived from enzyme kinetics or from competition with a known ligand.

For `CCCCCCCCCCCCCC(=O)O[C@@H]1[C@@H](C)[C@@]2(O)[C@@H](C=C(CO)C[C@]3(O)C(=O)C(C)=C[C@@H]23)[C@@H]2C(C)(C)[C@]12OC(C)=O` [PHORBOL MYRISTATE ACETATE], the EC50 in assay [1] is 82 nM; in assay [3] it was 290 nM. Besides, the Ratio EC50 in assay [2] amounted to 3.5.
On to `CN(C)c1ccc(C(=O)OCC2(CO)C/C(=C\c3ccc([N+](=O)[O-])cc3)C(=O)O2)cc1` (stereo not drawn), for which the Ratio Ki in assay [4] worked out at 90.
In the case of `COc1ccc(C(=O)OCC2(CO)C/C(=C\c3ccc([N+](=O)[O-])cc3)C(=O)O2)cc1` (stereo not drawn), in assay [4], the Ratio Ki amounted to 20.
Take `CC(C)(C)C(=O)OCC1(CO)C/C(=C\c2coc3ccccc23)C(=O)O1` (stereo not drawn): the Ki in assay [5] came out at 2.8 nM; in assay [6], 114 nM; in assay [7] it was 35.3 nM.
